{
  "source": "ChEMBL document CHEMBL1799953",
  "about": "“Backbone cyclic peptide inhibitors of protein kinase B (PKB/Akt)” (J Med Chem, 2011)",
  "note": "Activity calls are given as the source filed them. The rule behind the calls is not given here. *1 amine or outer side, *2 acyl side, *3 side chain or, on linkers, in order; H or OH if unused. Where a SMILES comes first, the peptide text is derived from it. Bridges are numbered along the chain shown (N, C = ends). [ ]: non-standard residue; d: D form. N(6-aminohexyl)Gly = O=C(CN(CCCCCCN[*:3])[*:1])[*:2]; NGly(3-aminopropyl) = O=C(CN(CCCN[*:3])[*:1])[*:2]; N(2-Aminoethyl)Gly = O=C(CN(CCN[*:3])[*:1])[*:2]; Heptanedioyl = O=C(CCCCCC(=O)[*:2])[*:1]; Adipoyl = O=C(CCCCC(=O)[*:2])[*:1]; Gly(N-(CH2)6NH2) = NCCCCCCNCC(=O)O; Gly(N-2-aminoethyl) = NCCNCC(=O)O; Cha = N[C@@H](CC1CCCCC1)C(=O)O; Suc = O=C(CCC(=O)[*:2])[*:1]; hLeu = CC(C)CC[C@H](N)C(=O)O; Nle = CCCC[C@H](N)C(=O)O; Nva = CCC[C@H](N)C(=O)O; Dap = NC[C@H](N)C(=O)O; CO = O=C([*:1])[*:2]; Nlys = NCCCCNCC(=O)O",
  "data": [
    {"target": "RAC-alpha serine/threonine-protein kinase (Homo sapiens, UniProt P31749)", "sequence (P31749 whole entry)": "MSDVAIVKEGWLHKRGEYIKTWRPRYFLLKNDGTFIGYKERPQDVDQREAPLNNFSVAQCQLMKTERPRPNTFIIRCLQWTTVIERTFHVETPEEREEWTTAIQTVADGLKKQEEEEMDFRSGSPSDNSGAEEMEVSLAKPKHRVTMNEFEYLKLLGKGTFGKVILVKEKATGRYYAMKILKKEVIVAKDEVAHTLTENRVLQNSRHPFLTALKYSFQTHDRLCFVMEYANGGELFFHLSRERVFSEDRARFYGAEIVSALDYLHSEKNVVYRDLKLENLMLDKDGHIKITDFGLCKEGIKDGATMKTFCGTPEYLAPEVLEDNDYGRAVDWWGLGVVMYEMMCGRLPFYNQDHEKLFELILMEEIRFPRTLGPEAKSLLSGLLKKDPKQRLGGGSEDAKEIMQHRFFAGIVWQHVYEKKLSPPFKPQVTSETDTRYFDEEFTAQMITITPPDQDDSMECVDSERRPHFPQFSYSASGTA", "assay": "Inhibition of Akt using RPRTSSF peptide and [gamma32]ATP at 5 uM by cell-free radioactive assay relative to control", "summary_of_the_method": "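Cell-free 32P kinase assay: HisΔPHPKBEEEFlag (0.005 units, one-step Ni-NTA partial purification), 50 mM Hepes pH 7.4, 0.1 mM EGTA, 0.1% 2-mercaptoethanol, 10 mM magnesium acetate, 3 μM RPRTSSF substrate, 10 μM [γ32P]ATP (1 μCi/well). Inhibitor at 5 μM. Activity loss expressed as percent of uninhibited reaction.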", "values": [
      {"smiles": "CCC[C@@H]1NC(=O)[C@H](CCCNC(=N)N)NC(=O)CN(C(=O)[C@@H](N)CCCNC(=N)N)CCNC(=O)NCCCCN(CC(N)=O)C(=O)[C@H](CCC(C)C)NC(=O)[C@H](CN)NC(=O)[C@H](Cc2ccc(O)cc2)NC1=O", "note": "(H-R[N(2-Aminoethyl)Gly]R[Nva]Y[Dap][hLeu][Nlys]-NH2; linker 2-8 via CO)", "inhibition": "98%"},
      {"smiles": "CCC[C@H](NC(=O)[C@H](CCCNC(=N)N)NC(=O)[C@H](CN)NC(=O)[C@@H](N)CCCNC(=N)N)C(=O)N[C@@H](Cc1ccc(O)cc1)C(=O)N[C@@H](CN)C(=O)N[C@@H](CCC(C)C)C(N)=O", "inhibition": "94%"},
      {"smiles": "CCC[C@@H]1NC(=O)[C@H](CCCNC(=N)N)NC(=O)[C@@H]2CCCN2C(=O)[C@H](CCCNC(=N)N)NC(=O)CCC(=O)NCCCCN(CC(N)=O)C(=O)[C@H](CCC(C)C)NC(=O)[C@H](CN)NC(=O)[C@H](Cc2ccc(O)cc2)NC1=O", "note": "(RPR[Nva]Y[Dap][hLeu][Nlys]-NH2; linker N-8 via Suc)", "inhibition": "13%"},
      {"smiles": "CCC[C@H](NC(=O)[C@H](CCCNC(=N)N)NC(=O)[C@@H](CC(=O)O)NC(=O)[C@@H](N)CCCNC(=N)N)C(=O)N[C@@H](Cc1ccc(O)cc1)C(=O)N[C@@H](CN)C(=O)N[C@@H](CCC(C)C)C(N)=O", "inhibition": "inactive"},
      {"smiles": "CCC[C@@H]1NC(=O)[C@H](CCCNC(=N)N)NC(=O)[C@@H]2CCCN2C(=O)[C@H](CCCNC(=N)N)NC(=O)CCCCC(=O)NCCCCN(CC(N)=O)C(=O)[C@H](CCC(C)C)NC(=O)[C@H](CN)NC(=O)[C@H](Cc2ccc(O)cc2)NC1=O", "note": "(RPR[Nva]Y[Dap][hLeu][Nlys]-NH2; linker N-8 via Adipoyl)", "inhibition": "18%"},
      {"smiles": "CCC[C@H](NC(=O)[C@H](CCCNC(=N)N)NC(=O)[C@@H](Cc1ccc(O)cc1)NC(=O)[C@@H](N)CCCNC(=N)N)C(=O)N[C@@H](Cc1ccc(O)cc1)C(=O)N[C@@H](CN)C(=O)N[C@@H](CCC(C)C)C(N)=O", "inhibition": "inactive"},
      {"smiles": "CCC[C@H](NC(=O)[C@H](CCCNC(=N)N)NC(=O)[C@H](C)NC(=O)[C@@H](N)CCCNC(=N)N)C(=O)N[C@@H](Cc1ccc(O)cc1)C(=O)N[C@@H](CN)C(=O)N[C@@H](CCC(C)C)C(N)=O", "inhibition": "81%"},
      {"smiles": "CCC[C@H](NC(=O)[C@H](CCCNC(=N)N)NC(=O)[C@@H](CCCCN)NC(=O)[C@@H](N)CCCNC(=N)N)C(=O)N[C@@H](Cc1ccc(O)cc1)C(=O)N[C@@H](CN)C(=O)N[C@@H](CCC(C)C)C(N)=O", "inhibition": "27%"},
      {"smiles": "CCC[C@@H]1NC(=O)[C@H](CCCNC(=N)N)NC(=O)[C@@H]2CCCN2C(=O)[C@H](CCCNC(=N)N)NC(=O)CCCCCC(=O)NCCCCN(CC(N)=O)C(=O)[C@H](CCC(C)C)NC(=O)[C@H](CN)NC(=O)[C@H](Cc2ccc(O)cc2)NC1=O", "note": "(RPR[Nva]Y[Dap][hLeu][Nlys]-NH2; linker N-8 via Heptanedioyl)", "inhibition": "16%"},
      {"smiles": "CCC[C@@H]1NC(=O)[C@H](CCCNC(=N)N)NC(=O)[C@@H]2CCCN2C(=O)[C@H](CCCNC(=N)N)NC(=O)CCCCCC(=O)NCCCCCCN(CC(N)=O)C(=O)[C@H](CCC(C)C)NC(=O)[C@H](CN)NC(=O)[C@H](Cc2ccc(O)cc2)NC1=O", "note": "(RPR[Nva]Y[Dap][hLeu][N(6-aminohexyl)Gly]-NH2; linker N-8 via Heptanedioyl)", "inhibition": "30%"},
      {"smiles": "CCC[C@H](NC(=O)[C@H](CCCNC(=N)N)NC(=O)CNCCCCCCN)C(=O)N[C@@H](Cc1ccc(O)cc1)C(=O)N[C@@H](CN)C(=O)N[C@@H](CCC(C)C)C(=O)N(CCN)CC(N)=O", "note": "(H-[Gly(N-(CH2)6NH2)]R[Nva]Y[Dap][hLeu][Gly(N-2-aminoethyl)]-NH2)", "inhibition": "64%"},
      {"smiles": "CCCC[C@H](NC(=O)[C@@H](N)CCCNC(=N)N)C(=O)N[C@@H](CCCNC(=N)N)C(=O)N[C@@H](CCC)C(=O)N[C@@H](Cc1ccc(O)cc1)C(=O)N[C@@H](CN)C(=O)N[C@@H](CCC(C)C)C(N)=O", "note": "(H-R[Nle]R[Nva]Y[Dap][hLeu]-NH2)", "inhibition": "82%"},
      {"smiles": "CCC[C@@H]1NC(=O)[C@H](CCCNC(=N)N)NC(=O)CN(C(=O)[C@@H](N)CCCNC(=N)N)CCCNC(=O)NCCCN(CC(N)=O)C(=O)[C@H](CCC(C)C)NC(=O)[C@H](CN)NC(=O)[C@H](Cc2ccc(O)cc2)NC1=O", "note": "(H-R[NGly(3-aminopropyl)]R[Nva]Y[Dap][hLeu][NGly(3-aminopropyl)]-NH2; linker 2-8 via CO)", "inhibition": "98%"},
      {"smiles": "CCC[C@H](NC(=O)[C@H](CCCNC(=N)N)NC(=O)[C@H](CCCCN)NC(=O)[C@@H](N)CCCNC(=N)N)C(=O)N[C@@H](Cc1ccc(O)cc1)C(=O)N[C@@H](CN)C(=O)N[C@@H](CCC(C)C)C(N)=O", "inhibition": "92%"},
      {"smiles": "CCC[C@H](NC(=O)[C@H](CCCNC(=N)N)NC(=O)[C@H](CC1CCCCC1)NC(=O)[C@@H](N)CCCNC(=N)N)C(=O)N[C@@H](Cc1ccc(O)cc1)C(=O)N[C@@H](CN)C(=O)N[C@@H](CCC(C)C)C(N)=O", "note": "(H-R[Cha]R[Nva]Y[Dap][hLeu]-NH2)", "inhibition": "85%"},
      {"smiles": "CCC[C@H](NC(=O)[C@H](CCCNC(=N)N)NC(=O)[C@H](CCC)NC(=O)[C@@H](N)CCCNC(=N)N)C(=O)N[C@@H](Cc1ccc(O)cc1)C(=O)N[C@@H](CN)C(=O)N[C@@H](CCC(C)C)C(N)=O", "note": "(H-R[Nva]R[Nva]Y[Dap][hLeu]-NH2)", "inhibition": "80%"},
      {"smiles": "CCC[C@@H]1NC(=O)[C@H](CCCNC(=N)N)NC(=O)CN(C(=O)[C@@H](N)CCCNC(=N)N)CCCNC(=O)NCCN(CC(N)=O)C(=O)[C@H](CCC(C)C)NC(=O)[C@H](CN)NC(=O)[C@H](Cc2ccc(O)cc2)NC1=O", "note": "(H-R[NGly(3-aminopropyl)]R[Nva]Y[Dap][hLeu][N(2-Aminoethyl)Gly]-NH2; linker 2-8 via CO)", "inhibition": "54%"},
      {"smiles": "CCC[C@H](NC(=O)[C@H](CCCNC(=N)N)NC(=O)[C@H](Cc1ccccc1)NC(=O)[C@@H](N)CCCNC(=N)N)C(=O)N[C@@H](Cc1ccc(O)cc1)C(=O)N[C@@H](CN)C(=O)N[C@@H](CCC(C)C)C(N)=O", "inhibition": "60%"},
      {"smiles": "CCC[C@@H]1NC(=O)[C@H](CCCNC(=N)N)NC(=O)CN(C(=O)[C@@H](N)CCCNC(=N)N)CCCCNC(=O)NCCN(CC(N)=O)C(=O)[C@H](CCC(C)C)NC(=O)[C@H](CN)NC(=O)[C@H](Cc2ccc(O)cc2)NC1=O", "note": "(H-R[Nlys]R[Nva]Y[Dap][hLeu][N(2-Aminoethyl)Gly]-NH2; linker 2-8 via CO)", "inhibition": "84%"},
      {"smiles": "CCC[C@@H]1NC(=O)[C@H](CCCNC(=N)N)NC(=O)CN(C(=O)[C@@H](N)CCCNC(=N)N)CCCCNC(=O)NCCCCCCN(CC(N)=O)C(=O)[C@H](CCC(C)C)NC(=O)[C@H](CN)NC(=O)[C@H](Cc2ccc(O)cc2)NC1=O", "note": "(H-R[Nlys]R[Nva]Y[Dap][hLeu][N(6-aminohexyl)Gly]-NH2; linker 2-8 via CO)", "inhibition": "94%"},
      {"smiles": "CCC[C@H](NC(=O)[C@H](CCCNC(=N)N)NC(=O)CNCCN)C(=O)N[C@@H](Cc1ccc(O)cc1)C(=O)N[C@@H](CN)C(=O)N[C@@H](CCC(C)C)C(=O)N(CCN)CC(N)=O", "note": "(H-[Gly(N-2-aminoethyl)]R[Nva]Y[Dap][hLeu][Gly(N-2-aminoethyl)]-NH2)", "inhibition": "67%"},
      {"smiles": "CCC[C@H](NC(=O)[C@H](CCCNC(=N)N)NC(=O)[C@@H](C)NC(=O)[C@@H](N)CCCNC(=N)N)C(=O)N[C@@H](Cc1ccc(O)cc1)C(=O)N[C@@H](CN)C(=O)N[C@@H](CCC(C)C)C(N)=O", "inhibition": "inactive"},
      {"smiles": "CCC[C@@H]1NC(=O)[C@H](CCCNC(=N)N)NC(=O)CN(C(=O)[C@@H](N)CCCNC(=N)N)CCNC(=O)NCCN(CC(N)=O)C(=O)[C@H](CCC(C)C)NC(=O)[C@H](CN)NC(=O)[C@H](Cc2ccc(O)cc2)NC1=O", "note": "(H-R[N(2-Aminoethyl)Gly]R[Nva]Y[Dap][hLeu][N(2-Aminoethyl)Gly]-NH2; linker 2-8 via CO)", "inhibition": "30%"}
    ]}
  ]
}
